Measurements taken from ChEMBL document CHEMBL1122909, “Psoralenamines. 3. Synthesis, pharmacological behavior, and DNA binding of 5-(aminomethyl)-8-methoxy-, 5-[[(3-aminopropyl)oxy]methyl]-, and 8-[(3-aminopropyl)oxy]psoralen derivatives” (1985).

Assays:
Nucleic Acid = test: Evaluated for photo-cross-linking of DNA; assay type: functional
Summary of the method: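 Sonicated calf thymus DNA (200 µg) plus psoralen 0.1–100 µg/mL in 10 mM Tris-HCl, 1 mM EDTA, pH 7.0. Irradiated 30 min (~365 nm, 24 kJ/m2), heated 100 °C 5 min, ice-cooled. Double- vs single-stranded DNA resolved on hydroxylapatite with 50–500 mM phosphate gradient. The concentration giving 50% cross-linked DNA is expressed relative to 8-MOP.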

Tetrahymena thermophila [1] = test: Evaluated for DNA photo-cross-linking in Tetrahymena thermophila and relative cross-linking affinity measured by the alkaline elution technique.; assay type: functional
Summary of the method: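 Tetrahymena thermophila ~2×10^5 cells prelabelled with [3H]thymidine; phototreated with psoralen in 10 mM Tris-HCl pH 7.4 at ~365 nm. Interstrand cross-links are measured by alkaline elution: cells lysed on 2-µm filter (0.2% Sarcosyl, 2 M NaCl, 40 mM EDTA, pH 10), eluted at pH 12.2. Efficiency relative to 8-MOP is taken from concentrations giving similar elution retardation.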

Tetrahymena thermophila [2] = test: Evaluated in vitro for phototoxic effect on ciliate Tetrahymena thermophila cells; assay type: functional
NHIK3025 [3] = test: Evaluated in vitro for phototoxic effect on human cell line NHIK 3025, assay performed using threefold dilution and result reported by one dilution step.; assay type: functional
Mus musculus = test: Evaluated in vivo for its photosensitization activity, against increase in skin thickness relative to that of 8-MOP.; assay type: functional; design: unit: % of 8-MOP
Summary of the method: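 Female hairless Hr/Hr mice, 4–6 weeks, 5–28 per group. Compound given ip at 0.6, 6 or 60 mg/kg (reported at 6 mg/kg). UVA from four TL20W/09 tubes after 5 min–2 h, 4 J cm-1 as printed. Skin-fold thickness measured by caliper 24 h post-irradiation, expressed relative to 8-MOP (=100%).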

NHIK3025 [4] = test: Evaluated for DNA. photo-cross-linking in cell line NHIK 3025 cross-linking affinity measured by alkaline elution technique.; assay type: functional, Homo sapiens
Summary of the method: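 NHIK 3025 cells (~10^6) labelled 16 h with [3H]thymidine (1 µCi/mL). Psoralen in PBS at 1–90 µg/mL, 10-min equilibration, then irradiation 0.8 J/cm2 at ~365 nm. Cells trypsinized and lysed on 2-µm filter (0.2% Sarcosyl, 2 M NaCl, 40 mM EDTA, pH 10), then eluted at pH 12.2. Relative efficiency vs 8-MOP is read from concentrations giving similar elution retardation.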

Work on `O=c1ccc2cc3ccoc3c(OCCO)c2o1` yielded a Photo-cross-linking of DNA (Nucleic Acid) of 1.

For `COc1c2occc2c(C[N+](C)(C)C)c2ccc(=O)oc12.[Cl-]`, the Photo-cross-linking of DNA (Nucleic Acid) was 0.1, the DNA photo-crosslinking (Tetrahymena thermophila [1]) was 2 and the Phototoxic effect (Tetrahymena thermophila [2]) was 0.3. It also gave a Phototoxic effect (NHIK3025 [3]) of 1, a Photosensitization (Mus musculus) of 140 and a DNA crosslinking (NHIK3025 [4]) of 3.

With `COc1c2occc2c(CO)c2ccc(=O)oc12` the Photo-cross-linking of DNA (Nucleic Acid) was 0.07.

For `COc1c2occc2c(COCCCO)c2ccc(=O)oc12`, the Photo-cross-linking of DNA (Nucleic Acid) was less than 0.07.

With `CC[N+](CC)(CC)Cc1c2ccoc2c(OC)c2oc(=O)ccc12.[Cl-]` the Photo-cross-linking of DNA (Nucleic Acid) was 0.05, the DNA photo-crosslinking (Tetrahymena thermophila [1]) was 14 and the Phototoxic effect (Tetrahymena thermophila [2]) was 5. It also gave a Phototoxic effect (NHIK3025 [3]) of 3, a Photosensitization (Mus musculus) of 133 and a DNA crosslinking (NHIK3025 [4]) of 8.

In the case of `Br.CCN(CC)CCCOc1c2occc2cc2ccc(=O)oc12`, the Photo-cross-linking of DNA (Nucleic Acid) is reported as 1.8, the DNA photo-crosslinking (Tetrahymena thermophila [1]) is reported as 170 and the Phototoxic effect (Tetrahymena thermophila [2]) is reported as 150. The Phototoxic effect (NHIK3025 [3]) was 100, the Photosensitization (Mus musculus) was 357 and the DNA crosslinking (NHIK3025 [4]) was 190.

Work on `COc1c2occc2c(CN2CCCCC2)c2ccc(=O)oc12.Cl` yielded a Photo-cross-linking of DNA (Nucleic Acid) of 0.3, a DNA photo-crosslinking (Tetrahymena thermophila [1]) of 8 and a Phototoxic effect (NHIK3025 [3]) of 3. The Photosensitization (Mus musculus) was 238 and the DNA crosslinking (NHIK3025 [4]) was 19.

Compound `COc1c2occc2c(CN(C(C)C)C(C)C)c2ccc(=O)oc12.Cl` has a Photo-cross-linking of DNA (Nucleic Acid) of 0.15, a Phototoxic effect (Tetrahymena thermophila [2]) of 10 and a Phototoxic effect (NHIK3025 [3]) of 2. It also gave a Photosensitization (Mus musculus) of 87 and a DNA crosslinking (NHIK3025 [4]) of 12.

Work on `COc1c2occc2c(CN2CCOCC2)c2ccc(=O)oc12.Cl` yielded a Photo-cross-linking of DNA (Nucleic Acid) of 0.1, a DNA photo-crosslinking (Tetrahymena thermophila [1]) of 6 and a Phototoxic effect (Tetrahymena thermophila [2]) of 0.3. For the same compound, the Phototoxic effect (NHIK3025 [3]) was 0.3, the Photosensitization (Mus musculus) was 154 and the DNA crosslinking (NHIK3025 [4]) was less than 1.

In the case of `COc1c2occc2c(CN2CCN(C)CC2)c2ccc(=O)oc12.Cl`, the Photo-cross-linking of DNA (Nucleic Acid) is reported as 0.2, the Phototoxic effect (Tetrahymena thermophila [2]) is reported as 10 and the Phototoxic effect (NHIK3025 [3]) is reported as 5. The Photosensitization (Mus musculus) was 325 and the DNA crosslinking (NHIK3025 [4]) was 9.

With `CN1CC[N+](C)(CCCOc2c3occc3cc3ccc(=O)oc23)CC1.[Br-]` the Photo-cross-linking of DNA (Nucleic Acid) was 2.5, the DNA photo-crosslinking (Tetrahymena thermophila [1]) was 2 and the Phototoxic effect (Tetrahymena thermophila [2]) was 10. It also gave a Phototoxic effect (NHIK3025 [3]) of 10, a Photosensitization (Mus musculus) of 463 and a DNA crosslinking (NHIK3025 [4]) of 7.

`COCc1c2ccoc2c(OC)c2oc(=O)ccc12` was tested, and the Photo-cross-linking of DNA (Nucleic Acid) was 0.04.

`COc1c2occc2c(CN(C)C)c2ccc(=O)oc12.Cl` showed a Photo-cross-linking of DNA (Nucleic Acid) of 0.6, a DNA photo-crosslinking (Tetrahymena thermophila [1]) of 14 and a Phototoxic effect (Tetrahymena thermophila [2]) of 15. The Phototoxic effect (NHIK3025 [3]) was 7, the Photosensitization (Mus musculus) was 194 and the DNA crosslinking (NHIK3025 [4]) was 24.

`COc1c2occc2c(CN)c2ccc(=O)oc12.Cl` showed a Photo-cross-linking of DNA (Nucleic Acid) of 2.1, a DNA photo-crosslinking (Tetrahymena thermophila [1]) of 3 and a Phototoxic effect (Tetrahymena thermophila [2]) of 5. It also gave a Phototoxic effect (NHIK3025 [3]) of 1, a Photosensitization (Mus musculus) of 172 and a DNA crosslinking (NHIK3025 [4]) of 8.

Compound `COc1c2occc2cc2ccc(=O)oc12` [METHOXSALEN] has a Photo-cross-linking of DNA (Nucleic Acid) of 1, a DNA photo-crosslinking (Tetrahymena thermophila [1]) of 100 and a Phototoxic effect (Tetrahymena thermophila [2]) of 100. For the same compound, the Phototoxic effect (NHIK3025 [3]) was 100, the Photosensitization (Mus musculus) was 100 and the DNA crosslinking (NHIK3025 [4]) was 100.

With `COc1c2occc2c(CN(CCO)CCO)c2ccc(=O)oc12.Cl` the Photo-cross-linking of DNA (Nucleic Acid) was 0.2, the DNA photo-crosslinking (Tetrahymena thermophila [1]) was 3 and the Phototoxic effect (Tetrahymena thermophila [2]) was 0.3. For the same compound, the Phototoxic effect (NHIK3025 [3]) was 3, the Photosensitization (Mus musculus) was 339 and the DNA crosslinking (NHIK3025 [4]) was 1.

`C[N+](C)(C)CCCOc1c2occc2cc2ccc(=O)oc12.[Br-]` gave a Photo-cross-linking of DNA (Nucleic Acid) of 1.1, a DNA photo-crosslinking (Tetrahymena thermophila [1]) of 5 and a Phototoxic effect (Tetrahymena thermophila [2]) of 3. The Phototoxic effect (NHIK3025 [3]) was 15, the Photosensitization (Mus musculus) was 477 and the DNA crosslinking (NHIK3025 [4]) was 3.

Work on `COc1c2occc2c(COCCC[N+](C)(C)C)c2ccc(=O)oc12.[Br-]` yielded a Photo-cross-linking of DNA (Nucleic Acid) of 0.1, a DNA photo-crosslinking (Tetrahymena thermophila [1]) of 4 and a Phototoxic effect (Tetrahymena thermophila [2]) of less than 0.3. The Phototoxic effect (NHIK3025 [3]) was 3 and the DNA crosslinking (NHIK3025 [4]) was 1.

Work on `COc1c2occc2c(CN(C)CCO)c2ccc(=O)oc12.Cl` yielded a Photo-cross-linking of DNA (Nucleic Acid) of 0.5, a Phototoxic effect (Tetrahymena thermophila [2]) of 3 and a Phototoxic effect (NHIK3025 [3]) of 2. The Photosensitization (Mus musculus) was 306 and the DNA crosslinking (NHIK3025 [4]) was 15.
